This is a sample that favours compounds with a hit; in the whole collection about 2.5% have one here.
TAG inh = triacylglycerol accumulation inhibition | H9c2 cells, Nile Red lipid (TAG) fluorescence; cells loaded with 200 µM oleic acid | inhibition, % at 12.5 µM | 0.66% of 230,000 active | AID 651582;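 active means pattern-corrected inhibition of lipid staining of at least 50% with the nuclear-stain viability signal not falling by more than 50%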;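 further: 0% = DMSO wells and 100% = triacsin C control wells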
SR-BI DiI inh = mouse SR-BI HDL lipid transfer inhibition; Q61009; ldlA[mSR-BI] CHO cells, DiI-HDL uptake fluorescence, 3 h; inhibition, % at 12.5 µM; 0.96% of 320,000 active;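 active means mean replicate inhibition of at least 70% and a set share of replicates each scoring 70 or more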;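 further: 0% = median of neutral control wells and 100% = median of positive control wells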
Target sequence (Q61009 whole entry, looked up): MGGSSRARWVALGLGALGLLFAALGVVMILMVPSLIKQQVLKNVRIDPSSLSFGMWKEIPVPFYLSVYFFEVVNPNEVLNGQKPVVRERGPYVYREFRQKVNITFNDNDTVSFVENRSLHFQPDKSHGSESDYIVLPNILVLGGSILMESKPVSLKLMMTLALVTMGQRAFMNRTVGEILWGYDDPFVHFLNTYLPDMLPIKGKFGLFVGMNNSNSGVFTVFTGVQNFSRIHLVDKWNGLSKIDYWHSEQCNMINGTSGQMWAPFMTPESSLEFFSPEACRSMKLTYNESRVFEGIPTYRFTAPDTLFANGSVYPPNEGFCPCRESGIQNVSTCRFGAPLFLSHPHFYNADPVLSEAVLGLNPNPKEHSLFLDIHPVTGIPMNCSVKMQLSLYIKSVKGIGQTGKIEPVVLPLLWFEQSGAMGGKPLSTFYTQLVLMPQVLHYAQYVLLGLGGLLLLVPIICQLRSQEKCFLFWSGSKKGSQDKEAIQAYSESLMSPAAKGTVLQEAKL
SMARCA2 activ = activators of SMARCA2 function. MG213 cells, MMTV-luciferase reporter, dexamethasone, overnight. activation, % at 9.1 µM. 1% of 370,000 active. AID 652017; in the data active means activation above about 7.8%;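 further: 0% = vehicle wells and 100% = reference activator wells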
SR-BI DiI-HDL act = SR-BI HDL lipid transfer activation | CHO ldlA[mSR-BI] cells, DiI-HDL uptake fluorescence, 3 h; 100 = double the neutral-control signal | activation, % at 12.5 µM | 0.096% of 320,000 active | AID 504775;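 active means mean replicate activation of at least 60% and every replicate at or above 60%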;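 further: 0% = median plate neutral-control signal and 100% = twice that signal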
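Assay system: LDL receptor-deficient CHO ldlA cells overexpressing murine SR-BI / Medium: BSA-supplemented, HEPES-buffered Ham's F12, pH 7.4 / Probe or stimulus: DiI-labelled HDL at 10 µg/mL final / Timing: compound with DiI-HDL co-incubation, 3 h at 37 °C / Technique: bottom-read cell fluorescence after medium removal, ex 550/em 595 nm / Measure: HDL uptake via cellular fluorescence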
Vif inh = inhibitors of HIV Vif; inhibition, % at 7.49 µM; HEK293T cells, Vif self-association by quenched fluorescence, imaging, 24 h; 0.35% of 340,000 active; in the data active means inhibition above about 50%, passing the limit was not always enough
TAG conf = triacylglycerol accumulation inhibition, confirmation; shares compounds with TAG inh; H9c2 lipid accumulation, Nile Red fluorescence; cells loaded with 200 µM oleic acid; inhibition, % at 12.5 µM; 71% of 990 active; AID 651629;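 active means mean inhibition across replicates of 40% or more; inactive means mean inhibition below 40%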;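 further: plate controls were DMSO only wells for no effect and Triacsin C treated wells for full effect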
Starred values were filed as active, the others as inactive; ? = inconclusive; . = not tested or not shown.

SMILES	TAG inh	SR-BI DiI inh	SMARCA2 activ	SR-BI DiI-HDL act	Vif inh	TAG conf
C[C@H]1CN([C@@H](C)CO)C(=O)Cc2cc(NC(=O)CCC(F)(F)F)ccc2O[C@H]1CN(C)S(=O)(=O)c1ccc(Cl)cc1	63.6*	-16.4	-0.2	16.4	-4.3	69.2*
CCOc1cc2[nH]c(=O)n(CCCCC(=O)N3CCCCCC3)c(=O)c2cc1OCC	63.1*	0.9	-0.9	-0.9	9.0	35.0
COc1cccc(C(=O)NCC(=O)N/N=C/c2cccc(OC(=O)c3ccc([N+](=O)[O-])cc3)c2)c1	.	-15.3	-3.7	15.3	-0.7	.
OC(c1ccccc1)(c1ccccc1)C1CCN(CCCOc2ccc(-c3cncnc3)cc2)CC1	.	.	5.2	.	.	.
COc1cc2nc(SCc3ccc(Cl)cc3Cl)n(Cc3cccs3)c(=N)c2cc1OC	.	-17.1	-0.1	17.1	-7.3	.
NC(N)=Nc1ccc(C=C2C=Cc3ccccc32)cc1	60.2*	11.0	-2.0	-11.0	7.4	61.0*
Nc1ccccc1C#Cc1ccccc1	52.6*	-11.5	5.7	11.5	-4.0	53.6*
Cc1ccc(-n2cc(CNCCCn3cccn3)c(-c3cccc(C)c3)n2)cc1	52.1*	-1.1	-1.2	1.1	1.0	51.9*
COc1ccc2nc(NC(=O)C3CC(=O)N(c4ccc5c(c4)OCCO5)C3)sc2c1 (stereo not given)	0.1	23.7	-2.5	-23.7	.	.
CN(CCOC(=O)CSc1ccccc1)C1CN(Cc2cn(Cc3ccccc3F)nn2)S(=O)(=O)C1 (stereo not given)	.	.	-0.5	.	.	.
c1coc(-c2nn3c(-c4ccco4)nnc3s2)c1	28.7	-11.2	1.0	11.2	-2.6	.
COc1cc(OC)cc(C(=O)Nc2nc(CC(=O)NCc3ccc(F)cc3)cs2)c1	-21.0	52.7	-2.7	-52.7	-9.7	.
CSc1cc(-c2ccccc2)n(C)c(=O)c1C#N	5.5	36.8	-1.7	-36.8	6.4	.
O=[N+]([O-])c1ccc(/C=N/Nc2ncccc2[N+](=O)[O-])s1	64.3*	25.3	-2.3	-25.3	14.4	33.4
COc1ccc(CNC(=O)C(=O)c2cn(CC(=O)N3CCCC3)c3ccccc23)cc1	11.0	46.0	0.9	-46.0	-5.7	.
COCCNC(=O)c1cc2c(-c3ccc(Cl)cc3)nn(C)c2s1	52.0*	87.5*	2.7	-87.5	-11.8	44.8*
CCOc1cccc(CNCCO)c1OCc1ccc(Cl)cc1Cl	.	-18.7	-0.5	18.7	-0.8	.
COc1ccc(Nc2oc(-c3ccc(Cl)cc3)nc2C#N)cc1	54.4*	?	5.5	-71.4	6.7	52.1*
CC(/C=N/NC(=O)c1n[nH]c2c1CCC2)=C\c1ccccc1	72.0*	9.5	5.2	-9.5	38.2	35.8
CCCCCOc1ccc(NC(=O)CSc2cccc3cccnc23)cc1	57.5*	11.8	3.2	-11.8	-6.7	55.6*
CN1CCN(c2ccc([N+](=O)[O-])cc2C(=O)c2ccc(Cl)cc2)CC1	53.8*	8.9	1.4	-8.9	.	49.5*
COc1ccccc1NC(=O)Nc1nc(C(N)C2CCCCC2)cs1 (stereo not given)	51.9*	.	-2.7	.	.	33.1
O=C(OCc1ccccc1)N1Cc2ccnnc2CC1c1ccccc1-c1ccc(C(F)(F)F)cc1 (stereo not given)	.	.	-5.6	.	.	.
CC(=O)N1CCCN(C(=O)c2cc(COc3c(F)cccc3F)on2)CC1	16.0	-8.6	-0.6	8.6	.	.
CCOc1ccccc1N1CCN(S(=O)(=O)c2ccc3c4c(cccc24)C(=O)N3)CC1	52.3*	-20.5	-1.4	20.5	-6.6	4.2
SMILES	TAG inh	SR-BI DiI inh	SMARCA2 activ	SR-BI DiI-HDL act	Vif inh	TAG conf
COc1cc(OC)c2c(-c3ccccc3)cc(=O)oc2c1C(CCN1CCN(c2ccccc2)CC1)c1ccc(N(C)C)cc1 (stereo not given)	53.9*	-3.0	-1.3	3.0	-6.1	62.8*
O=C(c1cncnc1)N1CCC(n2nnc3ncccc32)CC1	.	.	-3.4	.	.	.
CCCn1c(=O)c(C(=O)OCC)c(O)c2cc(Br)ccc21	.	-9.4	-4.5	9.4	-0.6	.
CCCCOc1ccc(CSC2=NCCN2)cc1[N+](=O)[O-]	56.3*	62.4	4.9	-62.4	-10.3	68.7*
Cc1ccc(Oc2cccc3c2S(=O)(=O)N([C@H](C)c2ccccc2)C[C@@H](COCc2ccccc2)O3)cc1	.	.	-2.8	.	.	.
CN(C)c1ccc(C(=O)NCC2CCN(C(=O)C(=O)c3cccs3)CC2)cc1	.	.	3.0	.	.	.
Nc1nc2c(C(=O)N3CCCC3)nnn2c2ccccc12	.	.	3.6	.	.	.
C#CCN(C[C@H]1[C@H](OC(=O)NCC2CCCCC2)[C@H](OC(=O)NCC2CCCCC2)C[C@@H](C(=O)OC)[C@H]1C(=O)OC)S(=O)(=O)c1ccc(C)cc1	81.9*	.	-2.4	.	-2.5	88.8*
COc1cccc(NC(=O)c2cc3ccccc3o/c2=N\O)c1	.	19.4	0.5	-19.4	-4.3	.
COc1ccc(-c2cc(C)no2)cc1S(=O)(=O)NCC(C)c1ccccc1 (stereo not given)	.	.	-2.2	.	-5.3	.
N#CCC(=O)N/N=C/c1cn(Cc2ccc(Cl)c(Cl)c2)c2ccccc12	73.3*	13.2	-1.5	-13.3	9.4	58.5*
Cc1ccc(N2C(=O)SC(Cc3ccccc3)C2=O)cc1 (stereo not given)	-8.9	-11.8	2.2	11.8	-8.3	.
CCOc1ccc2nc(NC(=O)CN3CCC(n4nnc5cc(F)ccc54)CC3)sc2c1	57.7*	35.7	-0.5	-35.7	-27.1	43.5*
O=C(c1cccc(-c2cncc3nccn23)c1)N1CCOCC1	-12.1	.	-2.3	.	-4.4	.
CCO[C@@H]1OC(C(=O)NCc2nc3ccccc3[nH]2)=C[C@H](c2cn(C(C)=O)c3ccccc23)[C@H]1CCCO	53.5*	23.6	-1.0	-23.6	-2.6	28.2
Cc1c(C(=O)OCC(C)C)[nH]c2c1C(=O)CC(c1cccs1)C2 (stereo not given)	63.5*	3.4	0.0	.	0.9	50.2*
CN(C)CCCNC(=O)C[C@H]1C[C@H](C(=O)N2CCCCC2)[C@@]2(C)c3[nH]c4cc(-c5ccco5)ccc4c3CCN2C1=O	57.8*	16.0	-4.1	-16.0	.	22.5
C[C@H](O)C#Cc1ccc2c(c1)O[C@@H](CN(C)Cc1ccc(-c3ccccc3)cc1)[C@H](C)CN([C@@H](C)CO)S2(=O)=O	64.0*	.	1.1	.	-0.2	66.3*
Cn1nc(C(F)(F)F)c2cc(C(=O)Nc3ccc(F)c(Cl)c3)sc21	12.3	?	-1.6	-72.8	3.7	.
Cc1ccc(-c2nc(NC(=O)c3cc(C(C)(C)C)nn3C)sc2C)cc1Cl	67.9*	72.7*	-4.2	-72.7	-7.9	85.5*
N=c1n(CCO)c2ccccc2n1CCOc1ccc(Cl)cc1Cl	90.7*	6.1	-2.0	-6.1	6.2	64.2*
C=CCN1C(=O)/C(=C2\SC(N3CCOCC3)=NC2=O)c2cc(Br)ccc21	58.0*	50.8	3.2	-50.8	13.7	50.2*
